# DNMT1 inh = DNMT1 (human) enzyme inhibition. inhibition (reported as % activation of signal), % at 10 µM. AID 588458. 360,000 compounds, 0.83% hits. P26358. DNMT1 molecular beacon, Hinp1I cleavage, fluorescence; in the data active means inhibition above about 50%
# UHRF1 MBD2 ctr = human UHRF1 methylated DNA binding inhibitors. 370,000 compounds, 0.75% hits. Q96T88. inhibition, % at 4.4 µM. UHRF1 binding to methylated oligo, TR-FRET; in the data active means inhibition above about 21%;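 further: UHRF1 SRA domain binding a hemimethylated CpG hairpin DNA probe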
# SUMO1 PPI mod = SUMO1-SIM interaction modulation | P63165 | SUMO1 binding to a labelled peptide, TR-FRET, 1 h | inhibition, % at 20 µM | 360,000 compounds, 0.33% hits | AID 602429
# Target sequence (P63165 whole entry, looked up): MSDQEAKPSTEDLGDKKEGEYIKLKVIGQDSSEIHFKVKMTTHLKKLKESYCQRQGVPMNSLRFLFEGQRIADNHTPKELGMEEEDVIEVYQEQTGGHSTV
# Pemphigus Ab inh = blocks pemphigus antibody binding to human desmoglein-3; P32926; DSG3-coupled beads, scFv-anti-DSG3-GFP binding, flow cytometry; hits give low values; binding (percent of control), % at 10 µM; 310,000 compounds, 0.48% hits; AID 588358;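 active means binding more than 3 SD below its plate's average and above zero; inconclusive means below that plate limit but binding exactly zero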;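 further: hits lower antibody fragment binding to DSG3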
# NS3 helicase inh = HCV NS3 helicase inhibition | inhibition, % at 10.9 µM | NS3 helicase DNA unwinding, Cy5 molecular beacon fluorescence | 290,000 compounds, 0.56% hits | AID 1800;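 active means inhibition above the mean of all tested compounds plus 3 SD, set per campaign, cut at about 35% in these data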
#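 test system = hepatitis C virus NS3 helicase domain fragment enzyme | reagent = annealed dual-labelled DNA beacon duplex, ATP-started | times = 1 h at 25 °C | detection = Cy5 fluorescence, 0 and 60 min reads | read-out basis = percent inhibition from t60/t0 fluorescence ratio | control set = DMSO and thioflavine S | replication = one well per compound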
# MBD2 DNA inh = inhibitors of human MBD2 binding to methylated oligonucleotide. Q9UBB5. TR-FRET. inhibition, % at 4.4 µM. 370,000 compounds, 0.31% hits; in the data active means inhibition above about 13%
# Target sequence (Q9UBB5 whole entry, looked up): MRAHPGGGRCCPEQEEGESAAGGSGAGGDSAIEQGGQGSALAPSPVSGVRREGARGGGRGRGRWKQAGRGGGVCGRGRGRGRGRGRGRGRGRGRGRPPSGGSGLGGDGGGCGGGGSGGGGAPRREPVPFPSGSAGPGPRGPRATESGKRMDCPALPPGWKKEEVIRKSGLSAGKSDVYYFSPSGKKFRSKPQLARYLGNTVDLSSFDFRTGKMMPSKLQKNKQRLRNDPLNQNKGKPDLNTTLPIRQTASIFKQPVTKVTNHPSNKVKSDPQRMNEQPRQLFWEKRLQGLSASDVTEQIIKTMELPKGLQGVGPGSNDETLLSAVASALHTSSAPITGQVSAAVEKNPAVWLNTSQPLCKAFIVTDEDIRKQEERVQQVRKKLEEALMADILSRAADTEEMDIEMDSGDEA
# NS3 hel confirm = HCV NS3 helicase inhibition, confirmation assay; AID 1943; inhibition, % at 10.9 µM; 1,600 compounds, 31% hits; NS3 helicase DNA unwinding, Cy5 molecular beacon fluorescence; shares compounds with NS3 helicase inh;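 active means inhibition above the mean of all tested compounds plus 3 SD, cutoff set per campaign, cut at about 36% in these data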
# FID counter trip = intercalator displacement, NS3 helicase counter-screen. shares compounds with NS3 helicase inh. inhibition, % at 7.9 µM. 1,600 compounds, 4% hits. AID 1945. DNA fluorescent intercalator displacement, fluorescence;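 further: higher means more displacement of ethidium bromide from the DNA hairpin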
# DNA FID DR = displaces fluorescent intercalator from DNA, HCV helicase counter-screen | shares compounds with NS3 helicase inh | fluorescent intercalator displacement from DNA, fluorescence | IC50, µM | 120 tested, under 10 active; call rule not given here
# A number is an active result; - = inactive; ? = inconclusive; . = not tested or not shown. In the library only some 2.5% were active in any assay of this set; here they are far more common. Unless noted, no stated cut-off is given here; in the data, active means inhibition above about 37%; inactive means the rest.
SMILES,DNMT1 inh,UHRF1 MBD2 ctr,SUMO1 PPI mod,Pemphigus Ab inh,NS3 helicase inh,MBD2 DNA inh,NS3 hel confirm,FID counter trip,others
O=C(O)c1[nH]c2ccccc2c1C(c1ccccc1)c1c(C(=O)O)[nH]c2ccccc12,-,-,-,-,-,-,.,.,
O=C(Nc1nc2c(Cl)c(Cl)ccc2s1)C1CC1,-,-,-,-,41,-,-,-,
Cc1cccc(N2C(=O)CC(Sc3ncn[nH]3)C2=O)c1 (stereo not drawn),-,-,-,-,-,-,.,.,
CCOC(=O)c1ccc(N2C(=O)c3n[nH]c(-c4ccco4)c3C2c2ccc([N+](=O)[O-])cc2)cc1 (stereo not drawn),-,-,-,-,38,-,-,-,
CC(C(=O)O)N1C(=O)C2C3CC(C2C1=O)C1C(c2ccccc2)c2sc(=O)[nH]c2SC31 (stereo not drawn),-,-,-,-,74.6,-,-,-,
C=CCN(CC=C)S(=O)(=O)c1ccc(F)cc1,-,-,-,-,-,-,.,.,
Clc1ccc(NCn2cncn2)nc1,-,-,-,.,-,-,.,.,
CCC(C)[C@H](NC(=O)C1(c2ccccc2)CCN(C(=O)OC(C)(C)C)CC1)C(=O)N[C@@H](C(=O)O)c1ccccc1 (stereo partly drawn),-,-,-,-,47,-,-,-,
Oc1ccccc1NCC(O)Cn1ccc2ccccc21 (stereo not drawn),-,-,-,-,-,-,.,.,
CCOc1ccc(N2C(=O)C3Sc4[nH]c(=O)sc4C(/C=C/c4ccccc4)C3C2=O)cc1 (stereo not drawn),-,-,-,-,37,-,62,-,DNA FID DR=-
COc1ccc(NC(=O)c2ccc(NC3=NC4CS(=O)(=O)CC4S3)cc2)cc1 (stereo not drawn),-,-,-,-,47,-,-,-,
Cn1cccc1CC(=O)NNC(=S)Nc1ccc(F)cc1,-,-,-,-,36,-,-,-,
NS(=O)(=O)c1ccc(CCNC(=O)c2ccc(Cl)s2)cc1,-,-,-,-,-,-,.,.,
COc1ccc(C(C)=O)cc1COC(=O)c1cc(C)nc2ccccc12,-,-,-,61,-,-,.,.,
CCOc1ccc(N2C(=O)CC(N3CCN(c4ccc([N+](=O)[O-])cc4)CC3)C2=O)cc1 (stereo not drawn),-,-,-,-,46.9,-,-,-,
Cc1nn(Cc2ccc(Cl)cc2)c(C)c1NC(=O)c1noc2c1CCc1ccccc1-2,-,-,-,-,57.3,-,-,-,
COc1cc(C2c3sc(=O)[nH]c3SC3C(=O)N(c4ccc(Br)cc4)C(=O)C32)ccc1O (stereo not drawn),-,-,-,-,-,-,.,.,
CCc1ccc(N2NC(=O)/C(=C/C=C/c3ccco3)C2=O)cc1,-,-,-,-,49.6,-,46.1,-,
O=C(N/N=C/c1ccc([N+](=O)[O-])o1)c1cc(-c2cccc(Br)c2)nc2ccccc12,-,-,-,.,40.7,-,38.4,-,
O=C1CN(C(=O)N[C@@H](Cc2ccccc2)C(=O)N[C@@H](Cc2ccccc2)C(=O)O)c2ccccc2N1,-,-,-,-,36.5,-,-,-,
O=C(/C=C/c1ccccc1Cl)c1ccccc(=O)c1O,-,-,-,-,44.1,-,77.8,-,DNA FID DR=-
COCCN(C(=O)CNC(=O)c1ccco1)C(C(=O)NC1CCCC1)c1ccccc1 (stereo not drawn),-,-,-,.,-,-,.,.,
C=CCN(CC=C)C(=S)Nc1ccc(OC)c(OC)c1,-,-,-,-,-,-,.,.,
COc1ccc(NC(=O)CSc2ncn[nH]2)c([N+](=O)[O-])c1,-,-,-,.,-,-,.,.,
CCN(CC)CCOC(=O)c1cccc2c1-c1ccccc1C2O (stereo not drawn),-,-,-,-,-,-,.,.,
SMILES,DNMT1 inh,UHRF1 MBD2 ctr,SUMO1 PPI mod,Pemphigus Ab inh,NS3 helicase inh,MBD2 DNA inh,NS3 hel confirm,FID counter trip,others
CCOC(=O)c1ccc(N2N=C(C)/C(=C/C=C/c3ccco3)C2=O)cc1,-,-,-,-,-,-,.,.,
Cc1ccc(N2CC(C(=O)Nc3ccc(N4CCOCC4)cc3)CC2=O)cc1C (stereo not drawn),-,-,-,-0.9,38.6,-,-,-,
COC(=O)c1ccc(C2NC(=S)N(c3ccccc3)C(C)=C2C(=O)Nc2ccccc2OC)cc1 (stereo not drawn),-,-,-,-8.8,-,-,.,.,
O=C(/C=C/c1ccco1)N(Cc1ccc(Cl)cc1)C1CCS(=O)(=O)C1 (stereo not drawn),-,-,-,-,42.1,-,-,-,
COC(=O)c1cc(=O)nc2sc3ccccc3n12,-,-,-,-,-,-,.,.,
O=C(CCCN1C(=O)/C(=C\c2ccco2)SC1=S)Nc1ccc2ccccc2c1,-,-,-,.,-,-,.,.,
Cc1nc2ccccc2c(=O)n1Nc1cccc(Cl)c1,-,-,-,-,-,-,.,.,
O=c1cc2oc3cc(O)c(O)cc3c(-c3ccccc3[N+](=O)[O-])c-2cc1O,-,41.2,-,-,63.9,-,108.7,-,DNA FID DR=-
CCCCNC(=O)CS(=O)Cc1nc(-c2ccc(C)cc2)oc1C (stereo not drawn),-,-,-,-,-,-,.,.,
Cc1ccc(-c2nc(CS(=O)CC(=O)NCc3ccc(Cl)cc3)c(C)o2)cc1 (stereo not drawn),-,-,-,-,-,-,.,.,
CCC(C(=O)OCC(=O)Nc1cc(C)ccc1OC)c1ccccc1 (stereo not drawn),-,-,-,-,-,-,.,.,
Cc1nc2ccccn2c(=O)c1CCN1CCC(C(=O)c2ccc(F)cc2)CC1,-,-,-,-,-,-,.,.,
CC(OC(=O)C1CCCC1)C(=O)Nc1ccc(C(N)=O)cc1 (stereo not drawn),-,-,-,-,.,-,.,.,
N=C1/C(=C/c2ccc(OCc3ccccc3F)cc2)C(=O)N=C2SC(CC(=O)N3CCOCC3)=NN12,-,23.2,-,-,45.5,-,41.7,-,
CCn1nc(NS(=O)(=O)c2ccccc2)c2cc3cc(C)ccc3nc21,-,-,-,.,-,-,.,.,
CCCc1cc(=O)oc2cc(OCC(=O)NC(Cc3c[nH]c4ccc(O)cc34)C(=O)O)c(Cl)cc12 (stereo not drawn),-,-,-,-,52.7,-,-,-,
O=C(Nc1ncc(Br)s1)C(Cc1ccccc1)n1cccc1 (stereo not drawn),-,-,-,-,44,-,-,-,
COc1ccc(C(N)=O)c(OCC(=O)Nc2cc(C)on2)c1,-,-,-,.,.,-,.,.,
O=C(NNC1CC(=O)N(c2ccccc2)C1=O)c1ccc(COc2ccccc2Cl)o1 (stereo not drawn),-,-,-,-,60,-,-,-,
COC(=O)c1ccc(N2NC(=O)/C(=C/c3cc(OC)c(O)c(OC)c3)C2=O)cc1,-,-,-,-,61,-,-,-,
Cc1cccc2c1-c1sc(C(=O)Nc3nccs3)cc1CO2,-,-,-,-,-,-,.,.,
N/C(CC(=O)Nc1cc(C(F)(F)F)ccc1Cl)=N\O,-,-,-,-,-,-,-,-,
